Laboratory results: ChEMBL document CHEMBL4024803, “New Steroidal 4-Aminoquinolines Antagonize Botulinum Neurotoxin Serotype A in Mouse Embryonic Stem Cell Derived Motor Neurons in Postintoxication Model” (J Med Chem, 2018)
pIC50: −log10 of the molar value.

Legend:
[1] = molecular target: Botulinum neurotoxin type A (Clostridium botulinum) (UniProt P0DPI0); assay: Inhibition of Clostridium botulinum BoNT/A holotoxin-mediated SNAP-25 cleavage in mouse HBG3 cell-derived motor neurons assessed as full length of SNAP-25 at 16 uM treated at 30 mins post intoxication by Western blot method relative to control; set-up: scale not given: the % may be the effect or the level left
[2] = molecular target: Botulinum neurotoxin type A (Clostridium botulinum) (UniProt P0DPI0); assay: Inhibition of Clostridium botulinum BoNT/A holotoxin-mediated SNAP-25 cleavage in mouse HBG3 cell-derived motor neurons assessed as full length of SNAP-25 at 16 uM preincubated for 30 mins followed by intoxication measured after 4 hrs by Western blot method relative to control; set-up: scale not given: the % may be the effect or the level left
[3] = molecular target: Botulinum neurotoxin type A (Clostridium botulinum) (UniProt P0DPI0); assay: Inhibition of Clostridium botulinum BoNT/A holotoxin-mediated SNAP-25 cleavage in mouse HBG3 cell-derived motor neurons assessed as full length of SNAP-25 at 10 uM preincubated for 30 mins followed by intoxication measured after 4 hrs by Western blot method relative to control; set-up: scale not given: the % may be the effect or the level left
[4] = molecular target: Botulinum neurotoxin type A (Clostridium botulinum) (UniProt P0DPI0); assay: (§1) Inhibition of Clostridium botulinum BoNT/A holotoxin-mediated SNAP-25 cleavage in mouse HBG3 cell-derived motor neurons preincubated for 30 mins followed by intoxication measured after 4 hrs by Western blot method
[5] = molecular target: T1, Botulinum neurotoxin type A (Clostridium botulinum, UniProt P0DPI0); assay: as §1
[6] = molecular target: Botulinum neurotoxin type A (Clostridium botulinum) (UniProt P0DPI0); assay: Inhibition of Clostridium botulinum BoNT/A holotoxin-mediated SNAP-25 cleavage in mouse HBG3 cell-derived motor neurons assessed as full length of SNAP-25 at 64 uM treated at 30 mins post intoxication by Western blot method relative to control; set-up: scale not given: the % may be the effect or the level left
[7] = molecular target: Botulinum neurotoxin type A (Clostridium botulinum) (UniProt P0DPI0); assay: Inhibition of Clostridium botulinum BoNT/A light chain at 20 uM using P39 as substrate preincubated for 10 mins followed by substrate addition measured after 10 mins by HPLC method relative to control
Summary of the method: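 Purified BoNT/A light chain (20 nM) with 0.2 mg/mL BSA in 50 mM HEPES pH 7.4, preincubated with compound for 10 min at room temperature. Cleavage fragments were separated by reversed-phase HPLC (214/280 nm). Percent inhibition was taken from fragment peak areas with vs without compound. Mean of three experiments.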

[8] = Distribution co-efficient, log D of the compound at pH 1 by reversed-phase thin-layer chromatographic method; type: physicochemical; settings: buffer
Summary of the method: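 Reversed-phase thin-layer chromatography at pH 1, mobile phase MeOH/HCl (70/30).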

[9] = molecular target: Botulinum neurotoxin type A (Clostridium botulinum) (UniProt P0DPI0); assay: Inhibition of Clostridium botulinum BoNT/A holotoxin-mediated SNAP-25 cleavage in mouse HBG3 cell-derived motor neurons assessed as full length of SNAP-25 at 8 uM preincubated for 30 mins followed by intoxication measured after 4 hrs by Western blot method relative to control; set-up: scale not given: the % may be the effect or the level left
[10] = system: Mus musculus; assay: Toxicity in mouse assessed as effect on survival at 160 mg/kg, po administered for 3 days measured after 30 days; type: organism-based; settings: in vivo, 720 h
Summary of the method: (§2)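 Groups of five healthy mice were dosed per os for three consecutive days, suspended in 0.5% hydroxyethylcellulose–0.1% Tween 80. Behaviour and appearance were monitored twice daily for 30 days, with survival assessed at 30 days. Non-toxic was defined as all 5 surviving with normal appearance and behaviour.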

[11] = system: Mus musculus; assay: Toxicity in mouse assessed as effect on behavior at 160 mg/kg, po administered for 3 days measured 2 times a day for 30 days; type: organism-based; settings: in vivo, 720 h; summary of the method: as §2
[12] = molecular target: Botulinum neurotoxin type A (Clostridium botulinum) (UniProt P0DPI0); assay: Inhibition of Clostridium botulinum BoNT/A holotoxin-mediated SNAP-25 cleavage in mouse HBG3 cell-derived motor neurons assessed as full length of SNAP-25 at 20 uM treated at 60 mins post intoxication by Western blot method relative to control; set-up: scale not given: the % may be the effect or the level left
[13] = molecular target: Botulinum neurotoxin type A (Clostridium botulinum) (UniProt P0DPI0); assay: Inhibition of Clostridium botulinum BoNT/A holotoxin-mediated SNAP-25 cleavage in mouse HBG3 cell-derived motor neurons assessed as full length of SNAP-25 at 20 uM treated at 30 mins post intoxication by Western blot method relative to control; set-up: scale not given: the % may be the effect or the level left
[14] = molecular target: Botulinum neurotoxin type A (Clostridium botulinum) (UniProt P0DPI0); assay: Inhibition of Clostridium botulinum BoNT/A holotoxin-mediated SNAP-25 cleavage in mouse HBG3 cell-derived motor neurons assessed as full length of SNAP-25 at 20 uM preincubated for 30 mins followed by intoxication measured after 4 hrs by Western blot method relative to control; set-up: scale not given: the % may be the effect or the level left
[15] = system: Mus musculus; assay: Toxicity in mouse assessed as effect on appearance at 160 mg/kg, po administered for 3 days measured 2 times a day for 30 days; type: organism-based; settings: in vivo, 720 h; summary of the method: as §2
[16] = Distribution co-efficient, log D of the compound at pH 10 by reversed-phase thin-layer chromatographic method; type: physicochemical; settings: buffer
Summary of the method: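 Reversed-phase thin-layer chromatography at pH 10, mobile phase acetone/NH3/H2O (85/5/10).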

[17] = molecular target: Botulinum neurotoxin type A (Clostridium botulinum) (UniProt P0DPI0); assay: (§3) Inhibition of Clostridium botulinum BoNT/A light chain using P39 as substrate preincubated for 10 mins followed by substrate addition measured after 10 mins by HPLC method
[18] = molecular target: T1, Botulinum neurotoxin type A; assay: as §3
[19] = system: Mus musculus; assay: In vivo inhibition of Clostridium botulinum BoNT/A in CD1 mouse assessed as mouse survival at 1 mg/kg, ip administered 3 hrs post intoxication measured over 24 hrs relative to control; type: functional

Row | Structure (SMILES) | Activity [1] [%] | Activity [2] [%] | Activity [3] [%] | inhibition [4] | pIC50 [5] | Activity [6] [%] | inhibition [7] [%] | chromatographic logD [8] | Activity [9] [%] | Activity [10] | Activity [11] | Activity [12] [%] | Activity [13] [%] | Activity [14] [%] | Activity [15] | chromatographic logD [16] | inhibition [17] | pIC50 [18] | survival at 1 mg/kg [19] [%]
1 | C[C@H](CCCNCCCCNc1ccnc2cc(Cl)ccc12)[C@H]1CC[C@H]2[C@@H]3[C@H](O)C[C@@H]4C[C@H](N)CC[C@]4(C)[C@H]3C[C@H](O)[C@]12C | 49 | 58 | 46 | Dose-dependent effect | 4.80 to 5.10 | 69 | 48 | 2.97 | 58 | – | – | – | – | – | – | – | – | – | –
2 | CN(CCCCCCCCNc1ccnc2ccccc12)Cc1ccc(-c2ccc(-c3ccc(C#N)cc3)s2)cc1 | – | – | 54 | Dose-dependent effect | 5.00 to 5.30 | – | 35 | 3.33 | – | Non-Toxic | Non-Toxic | 22 | 34 | 60 | Non-Toxic | – | – | – | –
3 | CC(CCCN(C)Cc1ccc(-c2csc3ccc(C#N)cc23)cc1)Nc1ccnc2ccccc12 (stereo not drawn) | – | – | 59 | Dose-dependent effect | 4.70 to 5.00 | – | 27 | – | – | – | – | – | – | 64 | – | 3.42 | – | – | –
4 | CC(CCN(C)CC12CC3CC(CC(C3)C1)C2)Nc1ccnc2cc(Cl)ccc12 (stereo not drawn) | – | – | 63 | Dose-dependent effect | > 5.00 | – | 67 | – | – | – | – | 16 | 15 | 72 | – | 3.47 | Dose-dependent effect | 4.93 | –
5 | CC(=O)O[C@H]1C[C@H]2[C@@H]([C@H](OC(C)=O)C[C@@H]3C[C@H](N)CC[C@@]32C)[C@@H]2CC[C@H]([C@H](C)CCCNCCCCNc3ccnc4ccccc34)[C@@]12C | – | – | 28 | Dose-dependent effect | 4.70 to 5.00 | – | 80 | 2.14 | – | – | – | 49 | 48 | 67 | – | – | Dose-dependent effect | 5.24 | –
6 | CC(CCCNc1ccnc2ccccc12)NCc1ccc(-c2csc3ccc(F)cc23)cc1 (stereo not drawn) | – | – | 58 | Dose-dependent effect | 4.70 to 5.00 | – | 75 | – | – | Non-Toxic | Non-Toxic | 17 | 16 | 68 | Non-Toxic | 3.85 | Dose-dependent effect | 5.13 | –
7 | O=C(N/N=C/c1cc(O)c(O)cc1O)c1cc2ccccc2cc1O | – | – | – | – | – | – | – | – | – | – | – | – | – | – | – | – | – | – | 30
8 | N#Cc1ccc(-c2ccc(-c3ccc(CNCCCCCCCCNc4ccnc5ccccc45)cc3)s2)cc1 | – | – | 31 | Dose-dependent effect | 4.70 to 5.00 | – | 77 | 3.42 | – | Non-Toxic | Non-Toxic | 19 | 20 | 70 | Non-Toxic | – | Dose-dependent effect | 5.17 | –
